SMILES strings stand for the structures. pEC50, pKi: −log10 of the molar value. Activity calls are given as the source filed them. The rule behind the calls is not given here.

The values below come from ChEMBL document CHEMBL1926607 (J Med Chem, 2011).

The nature of test [1]: Neuroprotective activity in Wistar rat hippocampi primary neuronal cells assessed as protection against glutamate-induced cell death at 1 uM treated 30 min before glutamate challenge measured after 22 hrs by MTT assay. The format is functional, Hippocampus, Primary neuron. Put shortly:
(§1)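 E18 fetal Wistar rat hippocampal neurons in neuron-enriched culture (Neurobasal, 2% B27, poly-L-lysine), used at 11 days in vitro. Compound added 30 min before 1 mM glutamate, exposure 22 h. Survival by MTT (mitochondrial dehydrogenase) read-out, reported as % protection.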
Background: Formazan colour is commonly taken as a measure of viable cells.

Test [2] can be described thus: Neuroprotective activity in Wistar rat hippocampi primary neuronal cells assessed as protection against serum-deprivation induced cell death at 1 uM after 24 hrs by MTT assay. Type of test: functional, Hippocampus, Primary neuron. An outline of the steps:
(§2)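 Mixed neuron-glia cultures from E18 Wistar rat hippocampi (Neurobasal plus 10% FCS), used at 11 days in vitro. Medium replaced by saline to withdraw serum; cells held 24 h with compound. Cell survival measured by MTT reduction, expressed as % protection.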

The nature of test [3]: Neuroprotective activity in Wistar rat hippocampi primary neuronal cells assessed as protection against oxygen-glucose deprivation induced cell death at 1 uM after 18 hrs by MTT assay. The format is functional, Hippocampus, Primary neuron.
The test system of test [4] is Rattus norvegicus. The experiment in a line: Neuroprotective activity in permanent middle cerebral artery occlusion-induced ischemic in Sprague-Dawley rat assessed as decrease in sub-cortical infract volume at 40 ug/kg/h, iv administered 1 hr before ischemia and 1 hr after ischemia measured after 24 hrs (reference value: 147 +/- 23 mm3). Type of test: functional.
The nature of test [5]: Neuroprotective activity in Wistar rat hippocampi primary neuronal cells assessed as protection against serum-deprivation induced cell death at 0.1 uM after 24 hrs by MTT assay. The format is functional, Hippocampus, Primary neuron. Put shortly:
as §2

For test [6], the system named is Rattus norvegicus. Nature of the test: Neuroprotective activity in permanent middle cerebral artery occlusion-induced ischemic in Sprague-Dawley rat assessed as decrease in cortical infract volume at 40 ug/kg/h, iv administered 1 hr before ischemia and 1 hr after ischemia measured after 24 hrs (reference value: 399 +/- 38 mm3). The format is functional.
Test [7] deals with Rattus norvegicus. Nature of the test: Neuroprotective activity against permanent middle cerebral artery occlusion-induced focal ischemia in Sprague-Dawley rat assessed as decrease in total cerebral infract volume at 40 ug/kg/h, iv administered 1 hr before ischemia and 1 hr after ischemia measured after 24 hrs (reference value: 546 +/- 51 mm3). The format is functional.
A short description of test [8]: Neuroprotective activity in Wistar rat hippocampi primary neuronal cells assessed as protection against oxygen-glucose deprivation induced cell death at 0.1 uM after 18 hrs by MTT assay. The format is functional, Hippocampus, Primary neuron.
Test [9] deals with T1, 5-hydroxytryptamine receptor 1A (Homo sapiens) (UniProt P08908).
T1 sequence (whole entry): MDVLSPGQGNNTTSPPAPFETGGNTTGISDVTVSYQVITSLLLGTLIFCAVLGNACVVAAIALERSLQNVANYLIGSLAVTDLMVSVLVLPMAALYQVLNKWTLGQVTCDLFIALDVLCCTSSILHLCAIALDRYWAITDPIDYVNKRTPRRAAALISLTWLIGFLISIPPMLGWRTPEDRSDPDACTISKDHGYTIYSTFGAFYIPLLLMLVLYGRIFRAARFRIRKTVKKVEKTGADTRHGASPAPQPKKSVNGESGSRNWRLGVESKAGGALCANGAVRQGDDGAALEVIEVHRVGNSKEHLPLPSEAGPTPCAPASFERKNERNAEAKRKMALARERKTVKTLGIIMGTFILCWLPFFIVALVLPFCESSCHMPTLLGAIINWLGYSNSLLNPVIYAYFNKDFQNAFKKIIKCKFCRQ
Nature of the test: Partial agonist activity at human 5HT1A receptor expressed in human HeLa cells assessed as inhibition of forskolin-stimulated cAMP production pretreated 20 mins before forskolin challenge measured after 2 hrs by RIA. The format is functional, cell-based. Put shortly:
(§3)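 HeLa cells stably expressing the h5-HT1AR, grown in DMEM with 2 mM glutamine, 1 mM pyruvate and 10% heat-inactivated FCS, and used after 2–3 days at about 7.5 × 10^4 cells/well. After a PBS wash, cells were incubated 10 min in PBS with 0.5 mM isobutylmethylxanthine and 10 μM forskolin, with or without compound. The reaction was stopped with ice-cold ethanol, extracted 2 h and lyophilized; cAMP was measured by RIA.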
For orientation: cAMP levels reflect the balance of adenylyl cyclase and phosphodiesterase activity.

Test [10] addresses T1, 5-hydroxytryptamine receptor 1A (Homo sapiens). The experiment in a line: Agonist activity at human 5HT1A receptor expressed in human HeLa cells assessed as inhibition of forskolin-stimulated cAMP production pretreated 20 mins before forskolin challenge measured after 2 hrs by RIA relative to control. Type of test: functional, cell-based.
Test [11] has as its target 5-hydroxytryptamine receptor 2A (Rattus norvegicus, UniProt P14842). Nature of the test: Displacement of [3H]ketanserin from 5HT2A receptor in Sprague-Dawley albinus rat frontal cortex membranes after 15 mins. Type of test: cell membranes, Membrane. Put shortly:
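Rat frontal cortex membranes (male Sprague–Dawley, 180–200 g). Nonspecific binding was set with 1 μM cinanserin.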
In general terms: In a radioligand displacement assay an active substance lowers the binding of a labelled ligand.

In test [12] the target is T2, 5-hydroxytryptamine receptor 1A (Rattus norvegicus, UniProt P19327).
T2 sequence (P19327 whole entry): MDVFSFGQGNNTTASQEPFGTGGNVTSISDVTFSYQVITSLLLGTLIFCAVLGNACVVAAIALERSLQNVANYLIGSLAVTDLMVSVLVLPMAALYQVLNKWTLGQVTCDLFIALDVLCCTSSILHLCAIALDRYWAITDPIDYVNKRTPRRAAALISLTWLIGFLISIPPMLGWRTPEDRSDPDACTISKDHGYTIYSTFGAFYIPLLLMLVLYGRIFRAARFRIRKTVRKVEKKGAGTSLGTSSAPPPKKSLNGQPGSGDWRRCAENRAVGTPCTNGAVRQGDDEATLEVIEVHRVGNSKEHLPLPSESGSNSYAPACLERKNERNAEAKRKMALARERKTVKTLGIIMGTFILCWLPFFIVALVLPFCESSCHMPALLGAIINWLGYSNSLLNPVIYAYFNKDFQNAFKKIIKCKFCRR
Nature of the test: Displacement of [3H]-8-OH-DPAT from 5-HT1A receptor in Sprague-Dawley albinus rat cerebral cortex membranes after 15 mins. The format is cell membranes, Membrane.

The subject of test [13] is Mus musculus. Nature of the test: Antihypothermic activity in ip dosed Swiss mouse assessed as inhibition of 8-OH-DPAT-induced hypothermia administered 30 mins before 8-OH-DPAT challenge measured after 15 to 60 mins. Type of test: functional. As to conditions: read-out: MED. Put shortly:
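Male Swiss mice (23–28 g) were housed five per cage. Rectal temperature (probe at 2 cm) was read at 15, 30 and 60 min after injection. The response was the maximum fall from basal temperature, analysed by ANOVA with Student–Newman–Keuls test.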

The target of test [14] is T3, 5-hydroxytryptamine receptor 1A (Homo sapiens, UniProt P08908).
T3 sequence (P08908 whole entry): T1 sequence (whole entry)
The experiment in a line: Agonist activity at human 5HT1A receptor expressed in human HeLa cells assessed as inhibition of forskolin-stimulated cAMP production […] measured after 2 hrs by RIA. The format is functional, cell-based. An outline of the steps:
as §3

Test [15] can be described thus: Neuroprotective activity in Wistar rat hippocampi primary neuronal cells assessed as protection against glutamate-induced cell death at 0.1 uM treated 30 min before glutamate challenge measured after 22 hrs by MTT assay. The format is functional, Hippocampus, Primary neuron. An outline of the steps: as §1

Sequence of 5-hydroxytryptamine receptor 2A (P14842 whole entry): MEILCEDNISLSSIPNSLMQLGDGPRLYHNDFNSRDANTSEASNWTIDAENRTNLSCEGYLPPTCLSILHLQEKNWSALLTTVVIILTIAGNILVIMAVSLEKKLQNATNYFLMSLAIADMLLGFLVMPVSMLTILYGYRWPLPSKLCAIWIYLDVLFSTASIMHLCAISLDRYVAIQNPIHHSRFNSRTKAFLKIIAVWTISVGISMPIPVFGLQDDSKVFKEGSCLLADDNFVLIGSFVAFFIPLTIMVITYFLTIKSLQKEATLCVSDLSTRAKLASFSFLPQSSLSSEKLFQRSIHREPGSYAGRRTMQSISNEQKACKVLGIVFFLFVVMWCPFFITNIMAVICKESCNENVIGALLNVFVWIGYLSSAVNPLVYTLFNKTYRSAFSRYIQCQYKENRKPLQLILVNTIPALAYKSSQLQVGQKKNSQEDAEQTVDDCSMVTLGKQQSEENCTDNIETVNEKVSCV

Turning to `CCCN(CCC)C1CCc2cccc(O)c2C1` (configuration not stated) [8-OH-DPAT], the Activity in test [1] is recorded as 37%; in test [2], 44%; in test [3], 54%.

On to `O=C1c2ccccc2S(=O)(=O)N1CCCCNC[C@H]1CCc2ccccc2O1` [REPINOTAN], for which the Activity in [4] was determined as 106 mm3; in [5], 31%; in test [6], 271 mm3; in test [7] it was 377 mm3; in test [8], 78%.

A word on the Emax: it is the greatest response seen or fitted, relative to the assay's reference. A word on the pKi: it is the negative decadic logarithm of the Ki, by convention in mol/L. With `O=C1C2CCCCN2C(=O)N1CCCCNCC1CCc2ccccc2O1` (configuration not stated), in test [9], the result was Active. Also, the Emax in [10] amounted to 77.9%. Besides, the figures for the pKi in [11] and in test [12] were less than 6.00 and 8.62, respectively.

Broadly, the pEC50 is −log10 of the EC50, conventionally taken in molar units. Take `O=C1c2ccccc2S(=O)(=O)N1CCCCNCC1CCc2ccccc2O1` (racemic): in test [10], the Emax was determined as 94.8%. Further, the minimal effective dose in [13] was 0.15 mg/kg. Further, the Activity stood at 26% in test [5] and 16% in test [15]. The pEC50 in test [14] was 8.82.
